Where two headings read alike, the source gives them in different places.
How the values were obtained:
tadpoles [1] = assay: Loss of righting reflexes; format: in vivo, tadpole
tadpoles [2] = conditions: read-out: published anesthetic EC50s; tadpole LoRR; cited from earlier work
α1β3γ2L GABAAR [3] = biological target: T1, α1β3γ2L GABAAR (Homo sapiens, UniProt P14867+P28472); assay: Voltage clamp electrophysiology of α1β3γ2L GABAAR expressed in Xenopus oocytes; format: cell-based; conditions: for enhancement of EC5 GABA-activated currents: 10 μM compound; for enhancement of EC5 GABA-activated currents / potentiation of EC5 GABA-activated chloride currents (up to): EC5 GABA (4 μM); for potentiation of EC5 GABA-activated chloride currents (up to): maximum concentration tested 100 μM
Target sequence in this assay (P18507 40-475 partner, one chain of several): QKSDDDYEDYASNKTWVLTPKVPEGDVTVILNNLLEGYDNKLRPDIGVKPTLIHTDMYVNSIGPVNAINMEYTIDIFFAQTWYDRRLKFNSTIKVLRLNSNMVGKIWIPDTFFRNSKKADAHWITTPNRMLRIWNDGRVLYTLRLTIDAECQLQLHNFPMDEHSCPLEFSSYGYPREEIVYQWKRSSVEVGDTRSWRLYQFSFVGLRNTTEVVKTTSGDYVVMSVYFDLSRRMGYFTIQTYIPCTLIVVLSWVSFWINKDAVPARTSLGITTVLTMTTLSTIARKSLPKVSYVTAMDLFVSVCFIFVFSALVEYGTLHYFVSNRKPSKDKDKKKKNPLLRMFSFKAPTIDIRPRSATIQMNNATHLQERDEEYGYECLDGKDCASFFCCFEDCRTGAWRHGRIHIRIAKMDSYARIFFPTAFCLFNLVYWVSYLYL

α1Q242Wβ3γ2L receptors = α1Q242Wβ3γ2L receptors (Homo sapiens, UniProt P14867+P28472, Q269W); assay: Electrophysiology of steroid site mutant α1Q242Wβ3γ2L receptors in oocytes; format: cell-based; conditions: 10 μM steroid; EC5 GABA
Chain of α1Q242Wβ3γ2L receptors (P14867 28-456 Q269W, one chain of several): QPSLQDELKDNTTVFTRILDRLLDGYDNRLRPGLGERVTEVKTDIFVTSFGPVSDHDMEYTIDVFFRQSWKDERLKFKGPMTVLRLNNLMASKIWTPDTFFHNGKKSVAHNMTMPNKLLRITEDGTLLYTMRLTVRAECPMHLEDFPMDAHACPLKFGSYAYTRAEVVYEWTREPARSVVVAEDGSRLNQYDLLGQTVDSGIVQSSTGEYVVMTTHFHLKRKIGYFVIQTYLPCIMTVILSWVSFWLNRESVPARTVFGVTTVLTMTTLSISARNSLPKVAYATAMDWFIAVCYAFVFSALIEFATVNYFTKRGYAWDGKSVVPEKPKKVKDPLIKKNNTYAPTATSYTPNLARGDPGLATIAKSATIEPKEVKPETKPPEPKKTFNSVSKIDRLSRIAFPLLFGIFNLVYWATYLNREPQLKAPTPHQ
Chain of α1Q242Wβ3γ2L receptors (P18507 40-475 partner, one chain of several): as the sequence (P18507 40-475 partner, one chain of several) above
How it was run: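 Female Xenopus laevis stage V oocytes were injected with up to 10 ng of α1Q242W, β3 and γ2L mRNA (1:1:3) and held ≥24 h. Two-electrode voltage clamp was run at −50 mV and 20–22°C, with ND96 (pH 7.4) superfusion at 2–3 mL/min.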

α1β3 GABAAR [4] = biological target: T2, α1β3 GABAAR (Homo sapiens, UniProt P14867+P28472); assay: Inhibition of [3H]21-pTFDBzox-AP photolabeling of purified α1β3 GABAAR; format: binding; conditions: for inhibition of photolabeling at high concentrations: same extent as 30 μM allopregnanolone
T2 sequence (P14867 28-456): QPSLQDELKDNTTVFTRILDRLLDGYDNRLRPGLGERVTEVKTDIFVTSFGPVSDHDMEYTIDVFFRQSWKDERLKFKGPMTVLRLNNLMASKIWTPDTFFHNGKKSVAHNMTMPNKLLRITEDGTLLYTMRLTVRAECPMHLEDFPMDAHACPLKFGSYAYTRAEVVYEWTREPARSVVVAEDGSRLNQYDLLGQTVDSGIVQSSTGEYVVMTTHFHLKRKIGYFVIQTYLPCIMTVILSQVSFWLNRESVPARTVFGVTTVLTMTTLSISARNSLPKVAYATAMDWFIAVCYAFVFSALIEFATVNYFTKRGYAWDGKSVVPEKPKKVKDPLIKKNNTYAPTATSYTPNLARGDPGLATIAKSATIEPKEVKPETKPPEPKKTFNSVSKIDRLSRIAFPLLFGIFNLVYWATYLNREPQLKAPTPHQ
T2 sequence (P28472 26-473): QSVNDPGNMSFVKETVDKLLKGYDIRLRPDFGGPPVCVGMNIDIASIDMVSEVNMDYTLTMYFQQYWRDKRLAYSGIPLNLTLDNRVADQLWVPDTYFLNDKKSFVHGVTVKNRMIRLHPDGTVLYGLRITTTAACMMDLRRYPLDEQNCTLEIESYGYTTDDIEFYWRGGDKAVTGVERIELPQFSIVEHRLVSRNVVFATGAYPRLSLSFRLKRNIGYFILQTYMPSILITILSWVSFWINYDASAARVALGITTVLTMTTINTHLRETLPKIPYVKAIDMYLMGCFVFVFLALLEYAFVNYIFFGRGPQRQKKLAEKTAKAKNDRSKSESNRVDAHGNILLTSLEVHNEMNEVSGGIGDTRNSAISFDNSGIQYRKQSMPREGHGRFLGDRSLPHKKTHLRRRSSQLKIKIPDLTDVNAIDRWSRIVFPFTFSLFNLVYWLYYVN

α1β3γ2 GABAAR = α1β3γ2 GABAAR (Homo sapiens, UniProt P14867+P28472); assay: Inhibition of [3H]21-pTFDBzox-AP photolabeling of purified α1β3γ2 GABAAR; format: binding; conditions: 30 μM; 0.8 μM [3H]21-pTFDBzox-AP
Chain of α1β3γ2 GABAAR (P18507 40-475 partner, one chain of several): as the sequence (P18507 40-475 partner, one chain of several) above

α1β3 GABAAR [5] = biological target: T2, α1β3 GABAAR; assay: Voltage clamp electrophysiology of α1β3 GABAAR expressed in Xenopus oocytes; format: cell-based
α1L264Tβ3γ2L receptors = α1L264Tβ3γ2L receptors (Homo sapiens, UniProt P14867+P28472, L291T); assay: Direct activation of spontaneously gating α1L264Tβ3γ2L receptors in oocytes; format: cell-based
Chain of α1L264Tβ3γ2L receptors (P18507 40-475, one chain of several): as the sequence (P18507 40-475 partner, one chain of several) above
Chain of α1L264Tβ3γ2L receptors (P14867 28-456 L291T, one chain of several): as the sequence (P14867 28-456 Q269W, one chain of several) above, with W242Q, L264T counted along it

α1β3γ2L GABAAR [6] = biological target: T1, α1β3γ2L GABAAR; assay: Modulation of 2 nM [3H]muscimol binding to α1β3γ2L GABAAR
Target sequence in this assay (P18507 40-475, one chain of several, further chain): as the sequence (P18507 40-475 partner, one chain of several) above

α1β3 GABAAR [7] = biological target: T2, α1β3 GABAAR; assay: Modulation of 2 nM [3H]muscimol binding to α1β3 GABAAR

CC(=O)[C@H]1CC[C@H]2[C@@H]3CC[C@H]4C[C@H](O)CC[C@]4(C)[C@H]3C(=O)C[C@]12C [alphaxalone, 5α-pregnan-3α-ol-11,20-dione, reference compound]
EC50 (tadpoles [1]; read-out: anesthetic EC50 (LoRR), alphaxalone alone, 60 minutes equilibration): 1400 ± 300 nM | EC50 (tadpoles [1]; read-out: anesthetic EC50 of alphaxalone, in constant presence of […] 21-pTFDBzox-AP): 920 ± 300 nM | EC50 (tadpoles [2]): 1000 to 2000 nM

C[C@]12CC[C@@H](O)C[C@@H]1CC[C@@H]1[C@@H]2CC[C@]2(C)[C@@H](C(=O)CO)CC[C@@H]12 [THDOC, 5α-pregnan-3α, 21-diol-20-one, reference compound]
enhancement of EC5 GABA-activated currents (α1β3γ2L GABAAR [3]): 16 ± 2.1 fold | positive modulation in α1Q242W mutant receptors (α1Q242Wβ3γ2L receptors): eliminated positive modulation | inhibition of photolabeling at high concentrations (α1β3 GABAAR [4]): 60%

CC(=O)[C@H]1CC[C@H]2[C@@H]3CC[C@H]4C[C@H](O)CC[C@]4(C)[C@H]3CC[C@]12C [allopregnanolone, 5α-pregnan-3α-ol-20-one]
reduction of β subunit photolabeling (α1β3 GABAAR [4]; 30 μM, 0.8 μM [3H]21-pTFDBzox-AP): 60% | reduction of β subunit photolabeling (α1β3γ2 GABAAR): 70%

CC(=O)[C@H]1CC[C@H]2[C@@H]3CC[C@@H]4C[C@H](O)CC[C@]4(C)[C@H]3CC[C@]12C [pregnanolone, 5β-pregnan-3α-ol-20-one]
IC50 (α1β3 GABAAR [4]): 700 nM | inhibition of photolabeling at high concentrations (α1β3 GABAAR [4]): 60%

pregnenolone sulfate
inhibition of photolabeling (α1β3 GABAAR [4]; 100 μM): no inhibition

C=CC[C@@]1(c2cccc(C3(C(F)(F)F)N=N3)c2)C(=O)NC(=O)N(C)C1=O [R-mTFD-MPAB]
inhibition of photolabeling (α1β3 GABAAR [4]; 60 μM): no inhibition

21-[4-(3-(Trifluoromethyl)-3H-diazirin-3-yl)benzoxy]allopregnanolone [21-pTFDBzox-AP]
antagonism of alphaxalone's anesthetic action (tadpoles [1]; 2.5 or 10 μM 21-pTFDBzox-AP): no significant antagonism | Loss of righting reflexes (LoRR) (tadpoles [1]; tadpoles exposed to 1, 2, 3 and 10 μM): No LoRR | effect on GABA EC50 (α1β3γ2L GABAAR [3]; 5 μM): did not reduce the GABA EC50 | enhancement of EC5 GABA-activated currents (α1β3γ2L GABAAR [3]): 2.6 ± 0.3 fold | fitted maximal enhancement ratio (α1β3γ2L GABAAR [3]; EC5 GABA, Hill slope constrained to 1.7): 2.6 ± 0.3 | enhancement of EC10 GABA-activated currents (α1β3 GABAAR [5]; 10 μM compound, EC10 GABA (1 μM)): 2.1± 0.4 fold | fitted maximal enhancement ratio (α1β3 GABAAR [5]; EC10 GABA, Hill slope constrained to 1.7): 2.1 ± 0.4 | positive modulation in α1Q242W mutant receptors (α1Q242Wβ3γ2L receptors): eliminated positive modulation | current elicited as % of the maximal GABA response (α1L264Tβ3γ2L receptors; 2 μM, no GABA): approximately 21% | direct increase of inward current in the absence of GABA (α1L264Tβ3γ2L receptors; 2 μM, no GABA): about 50% | Hill coefficient nH of [3H]muscimol binding enhancement (α1β3γ2L GABAAR [6]; detergent/lipid micelles): 1.15 ± 0.36 | maximal enhancement of [3H]muscimol binding (α1β3γ2L GABAAR [6]; detergent/lipid micelles): 135 ± 1% | Hill coefficient nH of [3H]muscimol binding enhancement (α1β3γ2L GABAAR [6]; membranes): 1.09 ± 0.22 | maximal enhancement of [3H]muscimol binding (α1β3γ2L GABAAR [6]; membranes): 199 ± 30% | Hill coefficient nH of [3H]muscimol binding enhancement (α1β3 GABAAR [7]; detergent/lipid micelles): 1.45 ± 0.51 | maximal enhancement of [3H]muscimol binding (α1β3 GABAAR [7]; detergent/lipid micelles): 172 ± 6% | Hill coefficient nH of [3H]muscimol binding enhancement (α1β3 GABAAR [7]; membranes): 1.71 ± 0.10 | maximal enhancement of [3H]muscimol binding (α1β3 GABAAR [7]; membranes): 271 ± 7%

CCOC(=O)c1cncn1[C@H](C)c1ccccc1 [etomidate]
inhibition of photolabeling (α1β3 GABAAR [4]; 1 mM): no inhibition

CC(=O)[C@H]1CC[C@H]2[C@@H]3CC4(N=N4)[C@@H]4C[C@H](O)CC[C@]4(C)[C@H]3C(=O)C[C@]12C [6-azi-OP, 6-Azi-3α-hydroxy-5β-pregnane-11,20-dione]
potentiation of EC5 GABA-activated chloride currents (up to) (α1β3γ2L GABAAR [3]): 8.0 ± 1.4 fold | Hill coefficient nH of [3H]muscimol binding enhancement (α1β3γ2L GABAAR [6]; α1β3γ2 GABAARs): 1.6 ± 0.1 | efficacy of modulation of [3H]muscimol binding (α1β3γ2L GABAAR [6]; α1β3γ2 GABAARs): 241 ± 3%

Picrotoxin [reference compound]
outward currents as % of maximal GABA-induced inward currents (α1L264Tβ3γ2L receptors; 2 mM): about 40%

CC(=O)[C@H]1CC[C@H]2[C@@H]3CC4(N=N4)[C@H]4C[C@H](O)CC[C@]4(C)[C@H]3C(=O)C[C@]12C [6-azi-OAP, 6-Azi-3α-hydroxy-5α-pregnane-11,20-dione]
decrease of GABA EC50 (α1β3γ2L GABAAR [3]; 15 μM 6-azi-OAP): approximately 3 fold | potentiation of EC5 GABA-activated chloride currents (up to) (α1β3γ2L GABAAR [3]): 10.1 ± 0.67 fold | effect on GABA dose-response curves compared with α1β3γ2L (α1β3 GABAAR [5]; 15 μM, not shown): similar | Hill coefficient nH of [3H]muscimol binding enhancement (α1β3γ2L GABAAR [6]; α1β3γ2 GABAARs): 1.3 ± 0.15 | efficacy of modulation of [3H]muscimol binding (α1β3γ2L GABAAR [6]; α1β3γ2 GABAARs): 330 ± 9%
